# According to ChEMBL document CHEMBL3102784, “Salicylanilide diethyl phosphates: synthesis, antimicrobial activity and cytotoxicity” (Bioorg Med Chem, 2014):
# Active and inactive are the calls of the source. The calls are words filed in the database; no cut-off is given here.
# Key:
# [1] = system: HepG2; assay: Cytotoxicity against human HepG2 cells after 24 hrs by CellTiter assay; format: cell-based; details: HepG2, 24 h
# Summary of the method: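 HepG2 cells (passage 27–33) in MEM with 10% FBS, L-glutamine and NEAA, seeded at 1×10^4 per well. Treated next day with compounds at 0.1–100 µM (or 0.1–25 µmol/L), triplicates, <1% DMSO, for 24 h at 37 °C, 5% CO2. MTS reagent added for 2 h, absorbance read at 490 nm. IC50 taken against untreated (100%) and 10% DMSO (0%) controls.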
# [2] = system: Trichosporon asahii; assay: Antifungal activity against Trichosporon asahii 1188 after 48 hrs by broth microdilution method; format: functional; details: Trichosporon asahii, 1188, 48 h
# Summary of the method: (§1)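 Broth microdilution in RPMI 1640 with glutamine, fluconazole as reference. For yeasts, MIC is ≥80% growth reduction (IC80) versus control. For filamentous fungi, the value is expressed as IC50. Readings at 24 and 48 h.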
# [3] = system: Candida tropicalis; assay: Antifungal activity against Candida tropicalis 156 at 500 micromol/L after 24 to 48 hrs by broth microdilution method; format: functional, organism-based; summary of the method: as §1
# [4] = system: Trichosporon asahii; assay: Antifungal activity against Trichosporon asahii 1188 after 24 hrs by broth microdilution method; format: functional; details: Trichosporon asahii, 1188, 24 h; summary of the method: as §1
# [5] = system: Trichophyton mentagrophytes; assay: Antifungal activity against Trichophyton mentagrophytes 445 after 120 hrs by broth microdilution method; format: functional; details: Trichophyton mentagrophytes, 445, 120 h
# Summary of the method: (§2)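 Filamentous dermatophyte tested by broth microdilution in RPMI 1640 with glutamine, fluconazole as reference. Value expressed as IC50 relative to growth control. Read at 72 and 120 h.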
# [6] = system: Mycobacterium kansasii; assay: Antimycobacterial activity against Mycobacterium kansasii 6509/96 after 7 days; format: functional; details: 6509/96, 168 h
# Summary of the method: (§3)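 Micromethod MIC in Šula's semisynthetic medium at 37 °C. Compounds added in DMSO at 1000 down to 0.032 µmol/L. Isoniazid standard in sterile water at 0.5–250 µmol/L. Inocula: H37Rv 10^3, M. avium 10^5, M. kansasii 10^4. Read at 14 and 21 d, plus 7 d for M. kansasii.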
# [7] = system: Mycobacterium kansasii; assay: Antimycobacterial activity against Mycobacterium kansasii My 235/80 after 14 days; format: functional; details: My 235/80, 336 h; summary of the method: as §3
# [8] = system: Mycobacterium kansasii; assay: Antimycobacterial activity against Mycobacterium kansasii 6509/96 after 21 days; format: functional; details: 6509/96, 504 h; summary of the method: as §3
# [9] = system: Aspergillus fumigatus; assay: Antifungal activity against Aspergillus fumigatus 231 after 24 hrs by broth microdilution method; format: functional; details: Aspergillus fumigatus, 231, 24 h; summary of the method: as §1
# [10] = system: Staphylococcus aureus; assay: Antibacterial activity against methicillin-resistant Staphylococcus aureus H 5996/08 after 24 hrs by broth microdilution method; format: functional; details: H 5996/08, 24 h
# Summary of the method: (§4)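 Broth microdilution in Mueller–Hinton broth, compounds dissolved in DMSO, tested over a dilution series from 500 downward. MIC taken as ≥95% growth reduction (IC95) versus drug-free control. Benzylpenicillin comparator. Readings at 24 and 48 h.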
# [11] = system: Staphylococcus aureus; assay: Antibacterial activity against methicillin-resistant Staphylococcus aureus H 5996/08 after 48 hrs by broth microdilution method; format: functional; details: H 5996/08, 48 h; summary of the method: as §4
# [12] = system: Mycobacterium kansasii; assay: Antimycobacterial activity against Mycobacterium kansasii My 235/80 after 21 days; format: functional; details: My 235/80, 504 h; summary of the method: as §3
# [13] = system: Staphylococcus epidermidis; assay: Antibacterial activity against Staphylococcus epidermidis H 6966/08 after 24 hrs by broth microdilution method; format: functional; details: H 6966/08, 24 h; summary of the method: as §4
# [14] = system: Pseudomonas aeruginosa; assay: Antibacterial activity against Pseudomonas aeruginosa CCM 1961 at 500 micromol/L after 24 to 48 hrs by broth microdilution method; format: functional, organism-based; summary of the method: as §4
# [15] = system: Mycobacterium avium; assay: Antimycobacterial activity against isoniazid, rifampicin, ethambutol and ofloxacin-resistant Mycobacterium avium My 330/88 after 21 days; format: functional; details: My 330/88, 504 h; summary of the method: as §3
# [16] = system: Lichtheimia corymbifera; assay: Antifungal activity against Absidia corymbifera 272 after 24 hrs by broth microdilution method; format: functional; details: Lichtheimia corymbifera, 272, 24 h; summary of the method: as §1
# [17] = system: Mycobacterium kansasii; assay: Antimycobacterial activity against Mycobacterium kansasii My 235/80 after 7 days; format: functional; details: My 235/80, 168 h; summary of the method: as §3
# [18] = system: Trichophyton mentagrophytes; assay: Antifungal activity against Trichophyton mentagrophytes 445 after 72 hrs by broth microdilution method; format: functional; details: Trichophyton mentagrophytes, 445, 72 h; summary of the method: as §2
# [19] = system: Staphylococcus aureus; assay: Antibacterial activity against Staphylococcus aureus CCM 4516/08 after 48 hrs by broth microdilution method; format: functional; details: CCM 4516/08, 48 h; summary of the method: as §4
# [20] = system: Nakaseomyces glabratus; assay: Antifungal activity against Candida glabrata 20/I at 500 micromol/L after 24 to 48 hrs by broth microdilution method; format: functional, organism-based; summary of the method: as §1
# [21] = system: Enterococcus sp.; assay: Antibacterial activity against Enterococcus sp. J 14365/08 at 500 micromol/L after 24 to 48 hrs by broth microdilution method; format: functional, organism-based; summary of the method: as §4
# [22] = system: Staphylococcus aureus; assay: Antibacterial activity against Staphylococcus aureus CCM 4516/08 after 24 hrs by broth microdilution method; format: functional; details: CCM 4516/08, 24 h; summary of the method: as §4
# [23] = system: Mycobacterium kansasii; assay: Antimycobacterial activity against Mycobacterium kansasii 6509/96 after 14 days; format: functional; details: 6509/96, 336 h; summary of the method: as §3
# [24] = system: Mycobacterium tuberculosis; assay: Antimycobacterial activity against Mycobacterium tuberculosis H37Rv My 331/88 after 14 days; format: functional; details: H37Rv My 331/88, 336 h; summary of the method: as §3
# [25] = system: Candida albicans; assay: Antifungal activity against Candida albicans ATCC 44859 after 48 hrs by broth microdilution method; format: functional; details: ATCC 44859, 48 h; summary of the method: as §1
# [26] = system: Candida albicans; assay: Antifungal activity against Candida albicans ATCC 44859 after 24 hrs by broth microdilution method; format: functional; details: ATCC 44859, 24 h; summary of the method: as §1
# [27] = system: Mycobacterium avium; assay: Antimycobacterial activity against isoniazid, rifampicin, ethambutol and ofloxacin-resistant Mycobacterium avium My 330/88 after 14 days; format: functional; details: My 330/88, 336 h; summary of the method: as §3
# [28] = system: Pichia kudriavzevii; assay: Antifungal activity against Candida krusei E28 after 48 hrs by broth microdilution method; format: functional; details: E28, 48 h; summary of the method: as §1
# [29] = system: Klebsiella pneumoniae; assay: Antibacterial activity against Klebsiella pneumoniae D 11750/08 at 500 micromol/L after 24 to 48 hrs by broth microdilution method; format: functional, organism-based; summary of the method: as §4
# [30] = system: Klebsiella pneumoniae; assay: Antibacterial activity against ESBL-positive Klebsiella pneumoniae J 14368/08 at 500 micromol/L after 24 to 48 hrs by broth microdilution method; format: functional, organism-based; summary of the method: as §4
# [31] = system: Pichia kudriavzevii; assay: Antifungal activity against Candida krusei E28 after 24 hrs by broth microdilution method; format: functional; details: E28, 24 h; summary of the method: as §1
# [32] = system: Lichtheimia corymbifera; assay: Antifungal activity against Absidia corymbifera 272 after 48 hrs by broth microdilution method; format: functional; details: Lichtheimia corymbifera, 272, 48 h; summary of the method: as §1
# [33] = system: Aspergillus fumigatus; assay: Antifungal activity against Aspergillus fumigatus 231 after 48 hrs by broth microdilution method; format: functional; details: Aspergillus fumigatus, 231, 48 h; summary of the method: as §1
# [34] = system: Staphylococcus epidermidis; assay: Antibacterial activity against Staphylococcus epidermidis H 6966/08 after 48 hrs by broth microdilution method; format: functional; details: H 6966/08, 48 h; summary of the method: as §4
# [35] = system: Escherichia coli; assay: Antibacterial activity against Escherichia coli CCM 4517 at 500 micromol/L after 24 to 48 hrs by broth microdilution method; format: functional, organism-based; summary of the method: as §4
# [36] = system: Mycobacterium tuberculosis; assay: Antimycobacterial activity against Mycobacterium tuberculosis H37Rv My 331/88 after 21 days; format: functional; details: H37Rv My 331/88, 504 h; summary of the method: as §3
SMILES,IC50 [1] [µM],MIC80 [2] [µM],Activity [3],MIC80 [4] [µM],MIC50 [5] [µM],MIC [6] [µM],MIC [7] [µM],MIC [8] [µM],MIC50 [9] [µM],MIC95 [10] [µM],MIC95 [11] [µM],MIC [12] [µM],MIC95 [13] [µM],Activity [14],MIC [15] [µM],MIC50 [16] [µM],MIC [17] [µM],MIC50 [18] [µM],MIC95 [19] [µM],Activity [20],also measured
CCOP(=O)(OCC)Oc1cc(Cl)ccc1C(=O)Nc1cccc(Br)c1,8.07,> 500,inactive,> 500,> 500,8,8,8,> 500,250,500,8,125,inactive,16,> 500,4,> 500,500,inactive,Activity [21]: inactive; MIC95 [22]: 125 µM; MIC [23]: 8 µM; MIC [24]: 4 µM; MIC80 [25]: > 500 µM; MIC80 [26]: > 500 µM; MIC [27]: 16 µM; MIC80 [28]: > 500 µM; Activity [29]: inactive; Activity [30]: inactive; MIC80 [31]: > 500 µM; MIC50 [32]: > 500 µM; MIC50 [33]: > 500 µM; MIC95 [34]: 250 µM; Activity [35]: inactive; MIC [36]: 4 µM
CCOP(=O)(OCC)Oc1cc(Cl)ccc1C(=O)Nc1ccc(Cl)c(Cl)c1,1.92,> 500,inactive,> 500,7.81,4,4,4,> 500,500,> 500,4,250,inactive,16,> 500,2,7.81,> 500,inactive,Activity [21]: inactive; MIC95 [22]: 500 µM; MIC [23]: 4 µM; MIC [24]: 4 µM; MIC80 [25]: > 500 µM; MIC80 [26]: > 500 µM; MIC [27]: 16 µM; MIC80 [28]: > 500 µM; Activity [29]: inactive; Activity [30]: inactive; MIC80 [31]: > 500 µM; MIC50 [32]: > 500 µM; MIC50 [33]: > 500 µM; MIC95 [34]: > 500 µM; Activity [35]: inactive; MIC [36]: 4 µM
